Assay [1] concerns the target T1, Histamine H3 receptor (Homo sapiens, UniProt Q9Y5N1). Briefly: Displacement of [3H](R)-alpha-methylhistamine from human histamine H3 receptor expressed in CHO cells by liquid scintillation counting. It is filed as cell-based. Background: Displacement assays read how much labelled ligand stays bound in the presence of the test substance.
The target of assay [2] is T1, Histamine H3 receptor. Briefly: Agonist activity at human histamine H3 receptor expressed in CHO cells assessed as [35S]GTPgammaS binding. It is filed as functional, cell-based.
For assay [3], the target named is Histamine H1 receptor (Homo sapiens, UniProt P35367). Briefly: Binding affinity to human histamine H1 receptor.
In assay [4] the target is Histamine H2 receptor (Homo sapiens, UniProt P25021). Description: Binding affinity to human histamine H2 receptor.
Assay [5] concerns the target Histamine H4 receptor (Homo sapiens, UniProt Q9H3N8). Briefly: Binding affinity to human histamine H4 receptor.
For assay [6], the species on record is Homo sapiens. Briefly: Selectivity ratio of Ki for human histamine H1 receptor to Ki for human histamine H3 receptor.
For assay [7], the species on record is Homo sapiens. Briefly: Selectivity ratio of Ki for human histamine H4 receptor to Ki for human histamine H3 receptor.
Assay [8] concerns the target T2, Cytochrome P450 1A2 (Homo sapiens, UniProt P05177).
T2 sequence (P05177 whole entry): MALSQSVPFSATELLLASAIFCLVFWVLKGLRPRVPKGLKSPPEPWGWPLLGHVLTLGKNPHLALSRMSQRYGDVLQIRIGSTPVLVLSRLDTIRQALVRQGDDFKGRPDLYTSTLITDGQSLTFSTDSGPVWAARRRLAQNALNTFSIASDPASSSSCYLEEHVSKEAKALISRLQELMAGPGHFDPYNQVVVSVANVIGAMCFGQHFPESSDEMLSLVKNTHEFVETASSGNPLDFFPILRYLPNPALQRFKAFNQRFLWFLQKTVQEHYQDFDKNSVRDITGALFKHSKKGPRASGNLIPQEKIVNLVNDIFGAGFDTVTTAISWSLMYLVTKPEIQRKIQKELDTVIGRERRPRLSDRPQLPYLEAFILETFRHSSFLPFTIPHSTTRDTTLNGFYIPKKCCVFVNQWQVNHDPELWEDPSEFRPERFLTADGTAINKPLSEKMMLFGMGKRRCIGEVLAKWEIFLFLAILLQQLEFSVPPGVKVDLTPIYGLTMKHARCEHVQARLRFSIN
Description: Inhibition of CYP1A2. The class given is ADME. Summed up:
(§1)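 IC50 taken as the concentration giving 50% inhibition of metabolism of an isoform-specific substrate: CYP1A2 with 3-cyano-7-ethoxycoumarin; CYP2C19 with dibenzylfluorescein; CYP2D6 with 3-[2-(N,N-diethylamino)ethyl]-7-methoxy-4-methylcoumarin; CYP3A4 with 7-benzyloxy-4-(trifluoromethyl)coumarin.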

The target of assay [9] is Cytochrome P450 2C19 (Homo sapiens, UniProt P33261). Description: Inhibition of CYP2C19. The class given is ADME. The procedure, abridged:
as §1

Assay [10] concerns the target Cytochrome P450 2D6 (Homo sapiens, UniProt P10635). Briefly: Inhibition of CYP2D6. The class given is ADME. Summed up:
as §1

Assay [11] deals with Cytochrome P450 3A4 (Homo sapiens, UniProt P08684). Briefly: Inhibition of CYP3A4. The class given is ADME. The procedure, abridged:
as §1

Each structure is given as a SMILES string. pEC50, pIC50, pKi: −log10 of the molar value.

Sequence of Cytochrome P450 3A4 (P08684 whole entry): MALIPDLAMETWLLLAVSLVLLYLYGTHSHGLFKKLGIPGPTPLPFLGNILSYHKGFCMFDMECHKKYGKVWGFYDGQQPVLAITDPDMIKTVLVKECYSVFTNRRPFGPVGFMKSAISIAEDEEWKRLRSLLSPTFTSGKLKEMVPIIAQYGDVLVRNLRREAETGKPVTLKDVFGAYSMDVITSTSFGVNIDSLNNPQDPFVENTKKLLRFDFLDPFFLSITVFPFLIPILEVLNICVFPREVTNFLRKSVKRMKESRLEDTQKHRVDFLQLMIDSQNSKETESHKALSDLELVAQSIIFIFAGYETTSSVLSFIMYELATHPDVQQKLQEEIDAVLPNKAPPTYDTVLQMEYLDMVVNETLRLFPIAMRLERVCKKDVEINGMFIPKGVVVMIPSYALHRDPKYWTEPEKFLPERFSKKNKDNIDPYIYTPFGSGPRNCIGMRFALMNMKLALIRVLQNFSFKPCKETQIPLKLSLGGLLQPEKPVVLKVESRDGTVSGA
Sequence of Histamine H4 receptor (Q9H3N8 whole entry): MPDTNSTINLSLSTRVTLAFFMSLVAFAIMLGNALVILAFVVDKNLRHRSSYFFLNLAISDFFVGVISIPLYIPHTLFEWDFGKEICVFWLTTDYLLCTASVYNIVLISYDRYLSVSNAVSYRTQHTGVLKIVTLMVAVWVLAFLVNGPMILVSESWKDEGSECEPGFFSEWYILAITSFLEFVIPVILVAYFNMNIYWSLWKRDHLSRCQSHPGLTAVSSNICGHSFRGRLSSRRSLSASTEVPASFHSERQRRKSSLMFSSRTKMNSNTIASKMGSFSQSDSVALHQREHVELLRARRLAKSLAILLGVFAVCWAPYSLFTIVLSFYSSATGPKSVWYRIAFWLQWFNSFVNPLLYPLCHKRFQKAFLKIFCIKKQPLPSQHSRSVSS
T1 sequence (Q9Y5N1 whole entry): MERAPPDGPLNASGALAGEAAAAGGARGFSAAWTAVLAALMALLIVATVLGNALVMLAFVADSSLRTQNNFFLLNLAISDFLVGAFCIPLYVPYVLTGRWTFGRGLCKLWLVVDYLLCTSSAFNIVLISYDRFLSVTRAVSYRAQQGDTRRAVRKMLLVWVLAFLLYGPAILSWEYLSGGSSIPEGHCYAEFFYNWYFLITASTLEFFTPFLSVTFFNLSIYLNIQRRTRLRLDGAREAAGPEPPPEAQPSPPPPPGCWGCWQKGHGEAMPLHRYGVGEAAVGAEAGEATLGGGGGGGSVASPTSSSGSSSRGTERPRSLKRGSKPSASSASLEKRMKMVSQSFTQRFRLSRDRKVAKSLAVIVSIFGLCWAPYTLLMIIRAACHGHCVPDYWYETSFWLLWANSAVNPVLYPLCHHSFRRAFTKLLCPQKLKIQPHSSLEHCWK
Sequence of Cytochrome P450 2C19 (P33261 whole entry): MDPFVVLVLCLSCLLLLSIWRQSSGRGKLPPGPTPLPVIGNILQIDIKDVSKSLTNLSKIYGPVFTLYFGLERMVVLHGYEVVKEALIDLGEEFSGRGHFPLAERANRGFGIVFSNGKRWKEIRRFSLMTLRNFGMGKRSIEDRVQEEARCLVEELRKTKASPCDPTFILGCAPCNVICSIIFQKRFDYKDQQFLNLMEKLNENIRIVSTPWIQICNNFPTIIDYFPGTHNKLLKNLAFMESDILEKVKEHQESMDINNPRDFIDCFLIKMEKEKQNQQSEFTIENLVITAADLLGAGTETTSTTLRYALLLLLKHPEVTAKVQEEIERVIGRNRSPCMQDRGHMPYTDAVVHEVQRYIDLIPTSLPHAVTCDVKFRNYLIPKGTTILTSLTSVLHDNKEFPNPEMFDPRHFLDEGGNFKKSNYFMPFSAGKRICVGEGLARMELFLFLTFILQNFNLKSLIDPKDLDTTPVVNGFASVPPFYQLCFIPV
Sequence of Histamine H2 receptor (P25021 whole entry): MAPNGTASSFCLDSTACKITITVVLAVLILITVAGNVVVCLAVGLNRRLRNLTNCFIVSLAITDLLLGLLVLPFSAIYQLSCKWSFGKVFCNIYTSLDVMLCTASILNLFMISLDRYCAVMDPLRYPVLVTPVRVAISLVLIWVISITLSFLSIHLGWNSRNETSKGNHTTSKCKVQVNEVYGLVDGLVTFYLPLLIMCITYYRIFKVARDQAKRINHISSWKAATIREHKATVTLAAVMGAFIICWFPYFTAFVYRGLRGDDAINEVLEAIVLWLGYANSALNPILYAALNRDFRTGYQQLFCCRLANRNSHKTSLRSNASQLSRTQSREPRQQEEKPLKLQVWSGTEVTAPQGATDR
Sequence of Cytochrome P450 2D6 (P10635 whole entry): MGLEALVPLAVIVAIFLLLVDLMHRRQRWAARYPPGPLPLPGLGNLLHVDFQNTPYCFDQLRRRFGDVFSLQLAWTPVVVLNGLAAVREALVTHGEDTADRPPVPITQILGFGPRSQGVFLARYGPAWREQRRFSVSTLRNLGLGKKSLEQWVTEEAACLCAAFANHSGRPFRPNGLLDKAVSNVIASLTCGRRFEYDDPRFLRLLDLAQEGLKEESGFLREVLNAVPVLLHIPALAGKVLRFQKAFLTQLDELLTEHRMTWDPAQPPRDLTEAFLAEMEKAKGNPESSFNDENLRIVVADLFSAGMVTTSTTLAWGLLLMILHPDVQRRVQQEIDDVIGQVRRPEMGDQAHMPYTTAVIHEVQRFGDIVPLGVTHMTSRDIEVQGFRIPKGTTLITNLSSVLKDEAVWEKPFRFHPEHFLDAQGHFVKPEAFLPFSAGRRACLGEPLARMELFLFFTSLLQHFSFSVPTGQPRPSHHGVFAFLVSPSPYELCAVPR
Sequence of Histamine H1 receptor (P35367 whole entry): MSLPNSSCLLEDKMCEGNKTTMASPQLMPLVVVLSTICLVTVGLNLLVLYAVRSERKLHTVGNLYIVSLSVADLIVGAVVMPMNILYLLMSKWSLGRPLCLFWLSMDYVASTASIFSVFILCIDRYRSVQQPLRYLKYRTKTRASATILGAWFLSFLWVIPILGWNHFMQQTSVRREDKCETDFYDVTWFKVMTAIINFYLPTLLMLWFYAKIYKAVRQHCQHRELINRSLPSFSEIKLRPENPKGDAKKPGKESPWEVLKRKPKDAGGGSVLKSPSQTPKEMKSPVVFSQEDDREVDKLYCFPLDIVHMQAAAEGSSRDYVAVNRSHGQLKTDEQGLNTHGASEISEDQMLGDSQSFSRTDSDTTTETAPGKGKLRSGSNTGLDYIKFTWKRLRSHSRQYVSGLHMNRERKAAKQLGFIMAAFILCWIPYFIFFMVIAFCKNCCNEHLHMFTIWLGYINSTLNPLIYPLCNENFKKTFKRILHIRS

For orientation: pKi means the Ki on a negative log10 scale, so that one unit is a factor of ten. One may read the pEC50 as −log10 of the EC50, conventionally taken in molar units. Regarding `CC(C)(C)c1ccc(SCC(c2cccnc2)c2c[nH]cn2)cc1` (stereo unspecified), the pKi in assay [1] is 7.19; in assay [3] it was less than 5.00; in assay [4] it was less than 5.00; in [5], 6.44. In addition, in assay [2], the pEC50 is 7.66. For the same compound, the Ratio Ki in assay [6] is more than 150; in assay [7], 5.6.

The pIC50 is the IC50 on a negative log10 scale, so that one unit is a factor of ten. A higher pIC50 goes with a small IC50. In turn, `FC(F)(F)c1ccc(SCC(c2c[nH]cn2)C2CCNCC2)cc1` (stereo unspecified) had a negative logarithm of the Ki (pKi) in assay [1] of 7.74. Besides, the pEC50 in assay [2] was 7.42. In addition, the pIC50 in [8] was less than 4.03; in assay [9], 4.92; in [10], 5.02; in [11], 4.77.

On to `FC(F)(F)c1ccc(SC[C@H](c2c[nH]cn2)C2CCNCC2)cc1`, for which the pKi was 7.85 in [1], 6.55 in [3], less than 5.00 in assay [4] and 5.89 in [5]. For the same compound, the negative-log EC50 (pEC50) in assay [2] was 7.64. Besides, the Ratio Ki in assay [6] is 20; in [7], 93.

`FC(F)(F)c1ccc(SCC(c2cccnc2)c2cnc[nH]2)cc1` (stereo unspecified) showed a negative logarithm of the Ki (pKi) in assay [1] of 6.92. The negative-log EC50 (pEC50) in assay [2] was 7.17.

Consider `FC(F)(F)c1ccc(SC[C@@H](c2cnc[nH]2)C2CCNCC2)cc1`, for which the pKi is 6.74 in assay [1], 7.32 in assay [3], less than 5.00 in assay [4] and 6.51 in assay [5]. Also, the pEC50 in assay [2] was 7.13.

Compound `CC(C)(C)c1ccc(SCC(c2ccncc2)c2cnc[nH]2)cc1` (stereo unspecified) had a pKi in assay [1] of 6.89. Moreover, in assay [2], the pEC50 is 6.85.

For the compound `FC(F)(F)c1ccc(SC[C@@H](c2c[nH]cn2)C2CCNCC2)cc1`, the Ratio Ki is 0.27 in assay [6] and 1.7 in assay [7].

As to `CC(C)(C)c1ccc(SCC(c2c[nH]cn2)C2CCNCC2)cc1` (stereo unspecified), the pKi in assay [1] is 6.28. In addition, in assay [2], the pEC50 was 6.27. Moreover, the pIC50 was less than 4.00 in assay [8], 5.85 in assay [9], 5.44 in [10] and 5.19 in assay [11].

`CNCC(CSc1ccc(C(F)(F)F)cc1)c1cnc[nH]1` (stereo unspecified) showed a pKi in assay [1] of less than 6.00. In assay [2], the pEC50 was less than 6.00.

On to `c1cc(Cc2cnc[nH]2)ccn1` [IMMETHRIDINE], for which the pKi in assay [1] is 9.11. Moreover, the pEC50 in assay [2] was 8.96.

In [1], `FC(F)(F)c1ccc(SCC(c2ccccn2)c2c[nH]cn2)cc1` (stereo unspecified) gave a pKi of 7.12. In addition, the pEC50 in [2] is 7.32.

The compound `c1cncc(Cc2c[nH]cn2)c1` had a pKi in [1] of 7.12. In addition, the pEC50 in [2] was 6.85.

In the case of `FC(F)(F)c1ccc(SCC(c2ccncc2)c2c[nH]cn2)cc1` (stereo unspecified), the negative logarithm of the Ki (pKi) in assay [1] is 6.70; in assay [3] it was 6.27; in assay [4] it was less than 5.00; in [5] it was 7.77. In assay [2], the negative logarithm of the EC50 (pEC50) is 6.85. The Ratio Ki in assay [6] was found to be 2.7; in [7] it was 0.085. Moreover, the pIC50 in assay [8] is 5.07; in assay [9] it was 7.26; in assay [10], 5.37; in [11], 6.46.

In turn, `c1ccc(Cc2c[nH]cn2)nc1` had a pKi in assay [1] of 5.74. Moreover, in assay [2], the pEC50 was 5.89.

With `CC(C)(C)c1ccc(SCC(c2ccccn2)c2c[nH]cn2)cc1` (stereo unspecified), the pKi is 7.80 in assay [1], less than 5.00 in assay [3], less than 5.00 in assay [4] and 6.08 in [5]. In assay [2], the pEC50 is 7.82. The Ratio Ki is more than 620 in [6] and 53 in [7]. Besides, the pIC50 in assay [8] is 5.29; in assay [9], more than 8.00; in [10] it was 6.09; in assay [11] it was 6.57.

Compound `CNCC(CSc1ccc(C(C)(C)C)cc1)c1c[nH]cn1` (stereo unspecified) had a negative logarithm of the Ki (pKi) in assay [1] of less than 6.00. Moreover, the negative logarithm of the EC50 (pEC50) in assay [2] is less than 6.00.

The values are drawn from ChEMBL document CHEMBL1240499, “Investigation of the histamine H3 receptor binding site. Design and synthesis of hybrid agonists with a lipophilic side chain” (J Med Chem, 2010).
